The source made the active and inactive calls. No cut-off for these calls is given here.
System: Plasmodium falciparum
Assay: Synergistic antiplasmodial activity against multidrug-resistant Plasmodium falciparum Cam3.1R539T infected in human erythrocytes at 8 times IC50 concentration incubated for 72 hrs in presence of pyrimethamine by SYBR green I staining based fluorescence assay
Assay type: functional, organism-based
Settings: Erythrocyte
In short: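 P. falciparum Cam3.1R539T in O+ human erythrocytes, 1% parasitemia, 2% haematocrit. 8× IC50 stocks of test compound and standard drug were mixed at molar ratios 4:1, 3:2, 2:3 and 1:4, then serially diluted two-fold. Plates were incubated 72 h at 37 °C and read by SYBR Green I lysis. Controls were 0.4% DMSO (100% growth) and 4 μM chloroquine (0% growth). ΣFIC = FICA + FICB; <1 synergistic, 1.0–2.0 additive, >2.0 antagonistic.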

## Clc1ccc2c(N3CCN(CCCn4nnc(-c5ccc(Br)cc5)n4)CC3)ccnc2c1
  Activity: Active

Reference: ChEMBL document CHEMBL5335820, “Novel quinolinepiperazinyl-aryltetrazoles targeting the blood stage of Plasmodium falciparum” (RSC Med Chem, 2024)
